Laboratory results: ChEMBL document CHEMBL3871272, “Systemic optimization and structural evaluation of quinoline derivatives as transthyretin amyloidogenesis inhibitors” (Eur J Med Chem, 2016)
One block for each compound: values may come before it. Activity calls are given as the source filed them. The rule behind the calls is not given here.

Key:
[1] = target: T1, Transthyretin (Homo sapiens, UniProt P02766); assay: Inhibition of wild type TTR (unknown origin) assessed as inhibition of acid-mediated amyloidogenesis by measuring fibril formation at 7.2 uM preincubated with enzyme followed by amyloidogenesis stimulation by adjusting pH to 4.4 measured after 72 hrs relative to control; set-up: scale not given: the % may be the effect or the level left
Procedure, shortened: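 WT-TTR (3.6 µM, physiological level) was preincubated with inhibitor at 7.2 or 3.6 µM. The pH was then adjusted to 4.4 to trigger fibril formation, 37 °C, 72 h. Fibrils were expressed relative to untreated WT-TTR set at 100%.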

[2] = Tmax in Sprague-Dawley rat at 2 mg/kg, iv administered as single dose by HPLC/MS/MS method; type: ADME, organism-based; conditions: in vivo
Procedure, shortened: (§1)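 Male SD rats, fasted overnight, four animals, single tail-vein IV dose of 2 mg/kg. Dosing solution 1 mg/mL in 10% DMSO, 40% PEG400, 50% saline. Plasma concentrations were measured over time. Parameters were calculated per animal and averaged.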

[3] = Plasma clearance in Sprague-Dawley rat at 2 mg/kg, iv administered as single dose by HPLC/MS/MS method; type: ADME, organism-based; procedure, shortened: as §1
[4] = AUC (0 to t) in Sprague-Dawley rat at 5 mg/kg, po administered as single dose via oral gavage by HPLC/MS/MS method; type: ADME, organism-based; conditions: in vivo
Procedure, shortened: (§2)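 Male Sprague-Dawley rats, fasted overnight, 5 animals. Single 5 mg/kg oral dose by gavage needle, given as a 2.5 mg/mL solution in 10% DMSO, 40% PEG400 and 50% saline. Plasma was processed by mixing and centrifugation at 12,000 g for 10 min, with an internal standard added, then analysed by RP-HPLC. Parameters were calculated for each animal and averaged.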

[5] = Cmax in Sprague-Dawley rat at 2 mg/kg, iv administered as single dose by HPLC/MS/MS method; type: ADME, organism-based; set-up: dose 2 mg/kg, route intravenous; conditions: in vivo; procedure, shortened: as §1
[6] = AUC (0 to t) in Sprague-Dawley rat at 2 mg/kg, iv administered as single dose by HPLC/MS/MS method; type: ADME, organism-based; conditions: in vivo
Procedure, shortened: (§3)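 Male Sprague-Dawley rats, fasted overnight, 4 animals. Single 2 mg/kg IV dose via tail vein, given as a 1 mg/mL solution in 10% DMSO, 40% PEG400 and 50% saline. Plasma was processed by vigorous mixing and centrifugation at 12,000 g for 10 min, with an internal standard added, then analysed by RP-HPLC. Parameters were calculated for each animal and averaged.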

[7] = Terminal half life in Sprague-Dawley rat at 5 mg/kg, po administered as single dose via oral gavage by HPLC/MS/MS method; type: ADME, organism-based; conditions: in vivo, read-out: beta t1/2 (converted)
Procedure, shortened: (§4)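 Five overnight-fasted male SD rats received a single 5 mg/kg dose by gavage needle. Dosing solution 2.5 mg/mL in 10% DMSO, 40% PEG400, 50% saline. Plasma concentration-time profiles were obtained, and parameters were calculated for each animal and then averaged.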

[8] = Oral bioavailability in Sprague-Dawley rat at 5 mg/kg administered as single dose by HPLC/MS/MS method; type: ADME, organism-based; conditions: in vivo
Procedure, shortened: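 Bioavailability was taken from dose-normalized AUC0-∞ after oral (5 mg/kg, gavage, n=5) versus IV (2 mg/kg, tail vein, n=4) dosing in fasted male SD rats. Vehicle: 10% DMSO, 40% PEG400, 50% saline.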

[9] = target: T1, Transthyretin; assay: Inhibition of wild type TTR (unknown origin) assessed as inhibition of acid-mediated amyloidogenesis by measuring fibril formation preincubated with enzyme followed by amyloidogenesis stimulation by adjusting pH to 4.4 measured after 72 hrs relative to control
[10] = Cmax in Sprague-Dawley rat at 5 mg/kg, po administered as single dose via oral gavage by HPLC/MS/MS method; type: ADME, organism-based; conditions: in vivo; procedure, shortened: as §4
[11] = Tmax in Sprague-Dawley rat at 5 mg/kg, po administered as single dose via oral gavage by HPLC/MS/MS method; type: ADME, organism-based; conditions: in vivo; procedure, shortened: as §4
[12] = target: T1, Transthyretin; assay: Inhibition of wild type TTR (unknown origin) assessed as inhibition of acid-mediated amyloidogenesis by measuring fibril formation at 3.6 uM preincubated with enzyme followed by amyloidogenesis stimulation by adjusting pH to 4.4 measured after 72 hrs relative to control; set-up: scale not given: the % may be the effect or the level left
Procedure, shortened: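 WT-TTR (3.6 μM, physiological concentration) preincubated with inhibitor (3.6 or 7.2 μM), then fibril formation triggered by adjusting pH to 4.4; incubated 37 °C, 72 h. Fibril formation expressed as percent of untreated WT-TTR (100%).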

[13] = AUC (0 to infinity) in Sprague-Dawley rat at 5 mg/kg, po administered as single dose via oral gavage by HPLC/MS/MS method; type: ADME, organism-based; conditions: in vivo; procedure, shortened: as §2
[14] = AUC (0 to infinity) in Sprague-Dawley rat at 2 mg/kg, iv administered as single dose by HPLC/MS/MS method; type: ADME, organism-based; set-up: dose 2 mg/kg, time infinity, route intravenous; conditions: in vivo; procedure, shortened: as §3
[15] = Volume of distribution at steady state distribution in Sprague-Dawley rat at 2 mg/kg, iv administered as single dose by HPLC/MS/MS method; type: ADME, organism-based; conditions: in vivo, read-out: Vdss; procedure, shortened: as §1
[16] = Terminal half life in Sprague-Dawley rat at 2 mg/kg, iv administered as single dose by HPLC/MS/MS method; type: ADME, organism-based; conditions: in vivo, read-out: beta t1/2 (converted); procedure, shortened: as §1
[17] = tested on: Transthyretin (Homo sapiens), P02766 [V50M]; assay: Inhibition of TTR V30M mutant (unknown origin) assessed as inhibition of acid-mediated amyloidogenesis by measuring fibril formation at 3.6 uM preincubated with enzyme followed by amyloidogenesis stimulation by adjusting pH to 4.4 measured after 72 hrs relative to control; set-up: scale not given: the % may be the effect or the level left
Procedure, shortened: (§5)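 V30M-TTR (3.6 μM) preincubated with inhibitor (3.6 or 7.2 μM), then fibril formation triggered by adjusting pH to 4.4; incubated 37 °C, 72 h. Fibril formation expressed as percent of untreated V30M-TTR (100%).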

[18] = tested on: Transthyretin (Homo sapiens), P02766 [V50M]; assay: Inhibition of TTR V30M mutant (unknown origin) assessed as inhibition of acid-mediated amyloidogenesis by measuring fibril formation at 7.2 uM preincubated with enzyme followed by amyloidogenesis stimulation by adjusting pH to 4.4 measured after 72 hrs relative to control; set-up: scale not given: the % may be the effect or the level left; procedure, shortened: as §5
[19] = target: T1, Transthyretin; assay: Inhibition of wild type TTR (unknown origin) assessed as inhibition of acid-mediated amyloidogenesis by measuring reduction in fibril formation at 3.6 uM preincubated with enzyme followed by amyloidogenesis stimulation by adjusting pH to 4.4 measured up to 120 hrs relative to control
Procedure, shortened: (§6)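 Time-course version of the acid-mediated fibril formation assay: inhibitor at a concentration equal to the TTR tetramer (3.6 μM), preincubated with TTR, then acidified to pH 4.4. Fibril formation followed over 120 h instead of at a fixed 72 h, relative to untreated TTR.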

[20] = tested on: Transthyretin (Homo sapiens), P02766 [V50M]; assay: Inhibition of TTR V30M mutant (unknown origin) assessed as inhibition of acid-mediated amyloidogenesis by measuring reduction in fibril formation at 3.6 uM preincubated with enzyme followed by amyloidogenesis stimulation by adjusting pH to 4.4 measured up to 120 hrs relative to control; procedure, shortened: as §6
[21] = target: Transthyretin (Homo sapiens, UniProt P02766, V50M); assay: Inhibition of TTR V30M mutant (unknown origin) assessed as inhibition of acid-mediated amyloidogenesis by measuring fibril formation preincubated with enzyme followed by amyloidogenesis stimulation by adjusting pH to 4.4 measured after 72 hrs relative to control

Compound: COc1ccc2nc(C#Cc3cc(C)c(O)c(C)c3)ccc2c1
Activity [1]: 22.1%

Compound: CCc1cc(C#Cc2ccc3ccccc3n2)ccc1O
Activity [1]: 99%

Compound: Cc1cc(C#Cc2ccc3ccccc3n2)cc(C)c1O
Activity [1]: 10.2%
IC50 [9]: 2180 nM
Activity [12]: 25.6%

Compound: CCc1cc(C#Cc2ccc3ccccc3n2)cc(CC)c1O
Activity [1]: 93.4%

Compound: Cc1cc(/C=C/c2ccc3cc([N+](=O)[O-])ccc3n2)cc(C)c1O
Activity [1]: 92.9%

Compound: Cc1cc(/C=C/c2ccc3cc(N)ccc3n2)cc(C)c1O
Activity [1]: 26.8%
Activity [12]: 51.3%

Compound: Cc1cc(C#Cc2ccc3cc([N+](=O)[O-])ccc3n2)cc(C)c1O
Activity [1]: 3.6%
IC50 [9]: 2060 nM
Activity [12]: 20.9%

Compound: Cc1cc(/C=C/c2ccc3ccccc3n2)cc(C)c1O
Activity [1]: 26.3%

Compound: Oc1ccc(C#Cc2ccc3ccccc3n2)cc1
Activity [1]: 73.9%

Compound: CC(C)c1cc(C#Cc2ccc3ccccc3n2)ccc1O
Activity [1]: 97.3%

The remaining lines, values ahead:

Activity [1]: 4.8%
Tmax [2]: 4.98 min
clearance [3]: 25.1 mL/min/kg
AUC(0-t) [4]: 226 ng·h/mL
Cmax [5]: 3110 ng/mL
AUC(0-t) [6]: 1330 ng·h/mL
half-life [7]: 1.59 h
bioavailability [8]: 6.89%
IC50 [9]: 1900 nM
Cmax [10]: 138 ng/mL
Tmax [11]: 2.45 h
Activity [12]: 17.9%
AUC(0-inf) [13]: 232 ng·h/mL
AUC(0-inf) [14]: 1350 ng·h/mL
Vd [15]: 1.48 L/kg
half-life [16]: 2.71 h
Compound: Cc1cc(C#Cc2ccc3cc(N)ccc3n2)cc(C)c1O

Activity [1]: 1%
Activity [17]: 17%
Activity [18]: 3.2%
Activity [12]: 14.8%
inhibition [19]: Active
Compound: O=C(O)c1ccc2nc(-c3cc(Cl)cc(Cl)c3)oc2c1

Activity [1]: 2.3%
Activity [12]: 33.2%
Compound: Cc1cc(/C=C/c2cc3ccccc3nc2Cl)cc(C)c1O

Activity [1]: 0.9%
Tmax [2]: 4.98 min
clearance [3]: 7.34 mL/min/kg
inhibition [20]: > 80%
AUC(0-t) [4]: 2840 ng·h/mL
Cmax [5]: 2380 ng/mL
AUC(0-t) [6]: 4510 ng·h/mL
Activity [17]: 16.6%
half-life [7]: 3.36 h
bioavailability [8]: 27.2%
IC50 [9]: 1490 nM
Cmax [10]: 665 ng/mL
Tmax [11]: 0.598 h
Activity [18]: 5%
Activity [12]: 17.7%
AUC(0-inf) [13]: 3120 ng·h/mL
AUC(0-inf) [14]: 4590 ng·h/mL
Vd [15]: 1.13 L/kg
IC50 [21]: 1630 nM
half-life [16]: 2.75 h
inhibition [19]: 7 to 23%
Compound: Cc1cc(/C=C/c2cc3ccc(O)cc3nc2Cl)cc(C)c1O

Activity [1]: 9.6%
IC50 [9]: 2590 nM
Activity [12]: 32.1%
Compound: Cc1cc(C#Cc2ccc3cc(O)ccc3n2)cc(C)c1O
